# Experimental data of several laboratories.
# Each line is one published result; the experiments were not run side by side.
# Effect on: cell growth or viability
SMILES,cell line,test,conditions,endpoint,result
COc1cccc2c1C(=O)c1c(O)c3c(c(O)c1C2=O)CC(O)(C(=O)CO)CC3OC1CC(NC(=O)OC2C=CCCCCC2)C(O)C(C)O1 (stereo not shown),HeLa,CCK-8,72 h,IC50,> 10 µM
COC(=O)c1cc(C(C)=NNc2nc(-c3ccc(S(=O)(=O)F)cc3)cs2)ccc1O,HSF,MTT,96 h,IC50,40.5 µM
CC(N)C(O)CCCCCCCCCCCCCCC(=O)CCCCCCCC(O)C(C)N (stereo not shown),HeLa,,,IC50,24.5 µM
N.N.[Cl][Pt][Cl],SU-DHL-6,ATP luminescence,72 h,IC50,7.06 µM
CC[C@H](C)[C@H](NC(=O)[C@@H](N)CCC(=O)O)C(=O)N[C@@H](C)C(=O)N1CCC[C@H]1C(=O)N[C@H](C(=O)N[C@@H](CC(C)C)C(=O)N[C@@H](Cc1c[nH]cn1)C(=O)N[C@@H](CO)C(=O)N[C@H](C(=O)O)[C@@H](C)OP(=O)(O)O)C(C)C,HeLa,MTT,72 h,IC50,0.96 µM
Cc1cc(=O)oc2cc(OCCCC[Se]C#N)ccc12,HeLa,SRB,,GI50,0.98 µM
CC(C)C[C@H](NC(=O)[C@H](CC(C)C)NC(=O)[C@@H]1CCCN1C(=O)[C@H](C)NC(=O)[C@@H](NC(=O)[C@H](C)N)C(C)C)C(=O)N[C@@H](Cc1c[nH]cn1)C(=O)N[C@@H](CO)C(=O)N[C@H](C(=O)O)[C@@H](C)OP(=O)(O)O,HeLa,MTT,72 h,IC50,1.05 µM
O=[N+]([O-])c1ccc(NCCCCCCN=C=S)c2nonc12,HDFa,MTT,24 h,IC50,5.8 µM
O=C1c2ccccc2-c2c3c(cc4ccnc1c24)OCO3,HeLa,MTT,75 h,IC50,15.7 µM
O=C1[O][Pt]2([NH][C@@H]3CCCC[C@H]3[NH]2)[O]C1=O,SNU-449,imaging,72 h,IC50,12.9 µM
O=[N+]([O-])c1ccc(NCCCCN=C=S)c2nonc12,HDFa,MTT,24 h,IC50,7.6 µM
Cc1c(Cl)c(=O)oc2cc(OCCCC[Se]C#N)ccc12,HeLa,SRB,,GI50,15 µM
COc1c(C)c2c(c(O)c1C/C=C(\C)CCC(=O)O)C(=O)OC2,Hs-578T,,,IC50,2.51 µM
